Source: PubChem
The list is not random: actives were taken first. Their share in the collection is about 1.2%.
CaV13 ICDI inh: Disruptors of the CACNA1D IQ motif to Ca2+-dependent inactivation inhibitor domain association, primary screening, Förster resonance energy transfer in intact living …; HEK cells, CFP/YFP FRET ICDI-IQ, plate reader, 10 min; percent FRET-ratio fall versus neutral wells; inhibition, % at 12.3 µM; 340,000 compounds, 0.098% hits;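 active = mean replicate inhibition of at least 30% and at least 1% of replicates passing that level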;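 note: 0% = median of the neutral control wells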
CAL PDZ FP-1: blocks peptide binding to the human CAL PDZ domain. Q9HD26. inhibition, % at 24.9 µM. 300,000 compounds, 0.92% hits. purified CAL PDZ, TMR-peptide fluorescence polarization, 1 h;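 active = mean inhibition of at least 30% with at least half of replicates also reaching 30%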;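 note: 0% = DMSO neutral control and 100% = excess unlabeled competitor peptide PRC23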
ARNT TACC3 PPI: ARNT/TACC3 interaction disruption; AlphaScreen His-ARNT PAS-B/GST-TACC3 binding, luminescence; TACC3 fragment carries E629A point mutation; inhibition, % at 9.99 µM; AID 623870; Q9Y6A5; 390,000 compounds, 0.66% hits;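 active = mean inhibition of replicates at least 50% and at least half of replicates each reaching 50%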;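 note: 0% = complete ARNT plus TACC3 wells and 100% = ARNT alone without TACC3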
CAL PDZ FP-2: inhibitors of human CAL PDZ peptide binding | purified CAL PDZ, TMR-peptide fluorescence polarization, 1 h | 330,000 compounds, 0.02% hits | inhibition, % at 20 µM;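 active = highest replicate inhibition of at least 40%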;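 note: plate controls were DMSO neutral control wells for no effect and unlabeled competitor peptide control wells for full effect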
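Material – purified CerCALP PDZ construct · Detection – FP readout, S and P plane fluorescence · Measure – percent inhibition from loss of millipolarization · Controls – unlabelled peptide for full inhibition, DMSO wells as neutral · Probe or stimulus – TMR-labelled reporter peptide T*-PRC34 bound in PDZ groove · Times – 1 h at RT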
* marks the source's active call; other numbers are inactive results; . = no result shown; + = active, no number; ! = not active in a repeat.

SMILES	CaV13 ICDI inh	CAL PDZ FP-1	ARNT TACC3 PPI	CAL PDZ FP-2
CCOC(=O)c1c(N)c(C#N)c2n1CCCC2	.	2	1	0
CC(C)NC(=O)N(C)C[C@H]1Oc2ccc(NC(=O)NC3CCCCC3)cc2C(=O)N([C@@H](C)CO)C[C@@H]1C	.	.	-2	.
Cc1ccccc1N(C(=O)c1csnn1)C(C(=O)NC1CCCC1)c1ccncc1 (stereo not drawn)	-5	33*	1	-2
CC(=O)NC1C(=O)N(CCN2CCOCC2)c2ccc(C)cc21 (stereo not drawn)	.	64*	-40	40
O=C(CC(=O)c1ccccc1)CC(O)(C=Cc1ccccc1)c1ccccc1 (stereo not drawn)	-10	52*	-15	0
CC(C)NC(=O)Nc1ccc2c(c1)C(=O)N([C@@H](C)CO)C[C@@H](C)[C@@H](CN(C)C(=O)Nc1ccccc1)O2	.	.	8	.
CC(C)(C)c1nnc(N/N=C/c2cc(Br)ccc2O)n(N)c1=O	-4	.	58*	-1
CC(=NNC(=O)c1ccncc1)c1ccccc1O	-11	-2	61*	-3
O=C1C=C(c2c(O)ccc3ccccc23)c2ccccc2C1=O	-7	0	34	-1
COc1ccc(C#Cc2ccc3c(c2)[C@@H]2[C@@H](CCN2S(=O)(=O)c2ccccc2C)[C@@H](CO)N3)cc1	.	.	0	.
C[C@@H]1CN([C@@H](C)CO)C(=O)Cc2cc(NS(C)(=O)=O)ccc2O[C@H]1CN(C)Cc1ccc(C(=O)O)cc1	.	.	0	.
C=C(C)CCC(C)N1CCC(n2nccc2NC(=O)CCCc2ccccc2)CC1 (stereo not drawn)	-7	42*	2	1
CN1CCc2c(sc(NC(=O)C3CCCCC3)c2C(N)=O)C1	+	.	-6	0
CC1CN(C(=O)c2cc(S(=O)(=O)N3CCCCC3)ccc2Cl)CC(C)O1 (stereo not drawn)	-15	39*	.	0
Cn1c2ccccc2c(=O)c2ccc(F)cc21	186*	0	-9	-2
O=C(Cn1cccc1C(=O)c1ccccc1)NCc1ccccc1Cl	-2	+	1	0
NC(=S)NN=Cc1nccc2c(C(F)(F)C(F)(F)C(F)(F)F)cccc12	-7	.	.	.
CCCNC(=O)N(C)C[C@H]1Oc2cc(C#CC3CC3)ccc2S(=O)(=O)N([C@H](C)CO)C[C@H]1C	.	.	-39	.
COc1cc(NC(=O)CN(C)CCOc2ccccc2)c(C)cc1[N+](=O)[O-]	-4	42*	-3	-1
COc1cc(C=NO)nc(-c2ccccn2)c1	-8	-12	59*	0
Cc1noc(C)c1NC(=O)N(C)C[C@H]1Oc2ccc(NS(=O)(=O)c3cn(C)cn3)cc2C(=O)N([C@@H](C)CO)C[C@@H]1C	.	.	-7	.
COc1ccccc1C(=O)N1C[C@@H]2[C@H](c3ccccc31)[C@H](CO)N2C(=O)C1CCCC1	.	.	-1	.
COCc1cc(C)nc(OCC(=O)N/N=C/c2ccccc2O)c1C#N	2	-1	81*	-3
COc1ccc(OCc2nnc(SCC(=O)Nc3ccccc3C#N)o2)cc1	-2	54*	4	0
CCOc1cc(-c2nc(C)c(C(C)=O)n2O)ccc1OCC(=O)Nc1ccccc1	-7	38*	5	-1
SMILES	CaV13 ICDI inh	CAL PDZ FP-1	ARNT TACC3 PPI	CAL PDZ FP-2
O=C(N/N=C/c1c(O)ccc2ccccc12)c1ccc(Br)o1	.	-4	4	-2
COc1cc(OC)c(OC)cc1/C=N/NC(=O)C[n+]1ccccc1	-6	-1	1	-1
O=C(NCc1cccnc1)C1CC2c3ccccc3C1c1ccccc12 (stereo not drawn)	-4	-3	38	-2
O=c1[nH]c2ccccc2nc1/C=C/c1ccc(O)cc1	-12	1	-8	0
COC(=O)C(NC(=O)c1ccco1)(Nc1cc(C)ccn1)C(F)(F)F (stereo not drawn)	9	1	-1	-3
CCOC(=O)N1CCN(C(=O)c2ccc3c(c2)sc2nc(-c4ccc(OC)cc4)cn23)CC1	-6	38*	3	-1
Cc1cc(C)n2nc(SC(C)C(=O)Nc3ccccc3F)nc2n1 (stereo not drawn)	-5	-5	+	-1
COCCNC(=O)C[C@H]1C[C@@H]2c3cc(NC(=O)COC)ccc3O[C@@H]2[C@@H](CO)O1	.	.	-3	.
CCC(=O)N[C@@H]1CC[C@H](CC(=O)NCc2ccccc2OC)O[C@@H]1CO	.	.	-2	.
